HNF4A DNA FP: change in binding of human HNF4 alpha to DNA; P41235; HNF4a-FITC DNA binding, fluorescence polarization, 1 h; activity change, % at 10 µM; actives 0.3% (n = 360,000); in the data active = activity change above about 30%, passing the limit was not always enough
Rpn11 block: Rpn11 (human) deubiquitinase inhibition; O00487; human 26S proteasome, Ub4-pepOG fluorescence polarization; 20S core pre-blocked with epoxomicin; inhibition, % at 20 µM; actives 0.59% (n = 360,000); AID 588493;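 active = inhibition at 20 µM, scaled to each plate's controls, above about 33%, limit read from the data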
Target sequence (O00487 whole entry, looked up): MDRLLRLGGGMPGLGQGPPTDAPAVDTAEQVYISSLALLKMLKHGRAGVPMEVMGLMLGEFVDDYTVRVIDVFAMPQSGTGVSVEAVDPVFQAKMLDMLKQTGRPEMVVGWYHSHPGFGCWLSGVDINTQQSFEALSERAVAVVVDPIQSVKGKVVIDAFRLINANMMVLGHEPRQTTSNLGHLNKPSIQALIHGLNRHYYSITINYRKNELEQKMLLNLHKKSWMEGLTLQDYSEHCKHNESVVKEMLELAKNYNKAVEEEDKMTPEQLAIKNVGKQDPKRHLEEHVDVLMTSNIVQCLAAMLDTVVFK
CSN inh: blocks human CSN-mediated cullin deneddylation. Q92905. Purified CSN, SCF-Nedd8-OG deneddylation, fluorescence polarization. inhibition, % at 12.5 µM. actives 0.38% (n = 360,000);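 active = pattern-corrected inhibition above about 35%, with an unprinted fluorescence ratio check between 0.5 and 1.5, limit read from the data, passing the limit was not always enough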
Target sequence (Q92905 whole entry, looked up, one chain of several): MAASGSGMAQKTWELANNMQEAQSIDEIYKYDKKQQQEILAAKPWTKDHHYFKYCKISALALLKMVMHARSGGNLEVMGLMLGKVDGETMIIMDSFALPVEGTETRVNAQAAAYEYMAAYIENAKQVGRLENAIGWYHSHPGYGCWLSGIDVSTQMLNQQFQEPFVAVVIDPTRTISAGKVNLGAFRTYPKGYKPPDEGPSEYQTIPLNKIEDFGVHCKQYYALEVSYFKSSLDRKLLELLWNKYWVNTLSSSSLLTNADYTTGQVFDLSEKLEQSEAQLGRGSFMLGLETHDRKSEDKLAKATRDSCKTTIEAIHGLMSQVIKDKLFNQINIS
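Test system: Human Csn5 produced in HEK293T cells | Compound: 12.5 µM single point | Times: 90 min, room temperature | Signal: Fluorescence polarization readout | Read-out basis: % inhibition of substrate cleavage by Csn5 | Controls: no-enzyme wells high, enzyme-with-substrate wells low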
Tb MetRS inh: blocks T. brucei methionyl-tRNA synthetase activity; AID 624268; inhibition, % at 11.9 µM; purified T. brucei MetRS, ATP depletion, Kinase-Glo luminescence; actives 0.4% (n = 360,000);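 active = inhibition above a per-plate cutoff of the control wells' mean inhibition plus 3 SD, cut at about 5.5% in these data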
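Material – parasite MetRS enzyme · Medium – HEPES-MgCl2-KCl buffer plus DTT, spermine, BSA, pyrophosphatase · Reagent – ATP, methionine and E. coli bulk tRNA substrates · Times – 15 min enzyme-compound preincubation, 2 h reaction, 10 min detection, 25 °C · Measured by – luminescence of leftover ATP · Evaluation – percent inhibition relative to median high and low control wells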
PREPL inh: inhibits the human prolyl oligopeptidase-like enzyme | Q4J6C6 | recombinant PREPL, fluorescence polarization activity-based probe | inhibition, % at 5.96 µM | actives 0.68% (n = 320,000) | AID 2751; in the data active = inhibition above about 43%
Neddylation inh: inhibitors of human cullin neddylation; P61081+Q13564; TR-FRET cullin neddylation, biochemical; inhibition, % at 25 µM; actives 0.58% (n = 360,000); in the data active = inhibition above about 36%
Neddyl conf: cullin neddylation inhibition, confirmation | shares compounds with Neddylation inh | TR-FRET cullin neddylation biochemical assay | calls only at 25 µM | actives 13% (n = 1,800) | AID 652217; in the data active = inhibition above about 40%;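 also: neddylation substrate is the cullin 1 ring ligase complex with SKP2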
Numbers stand for hits; i = inactive; nt = not tested or not shown; + = active, no number. Hits are enriched below; roughly 2.4% of the tested compounds scored in any of these assays.

SMILES	HNF4A DNA FP	Rpn11 block	CSN inh	Tb MetRS inh	PREPL inh	Neddylation inh	Neddyl conf
O=C(O)C1CCN(C(=O)COc2ccc3c4c(c(=O)oc3c2)CCC4)CC1	i	i	i	i	i	42.2	i
COc1cc(OC)c(OC)cc1/C=N/Nc1ncnc2c1[nH]c1ccccc12	i	i	i	i	i	nt	nt
O=C(COc1ccc2c3c(c(=O)oc2c1)CCCC3)NCCCN1CCOCC1	i	i	i	i	i	41.1	i
S=c1[nH]ncn1/N=C/c1ccc(Br)cc1	i	i	i	i	i	i	nt
CN1CCc2c(sc3nc(SCC(=O)N4CCOCC4)nc(N)c23)C1	i	i	i	i	i	42	i
COc1cccc(/C=C/C(=O)NCc2cn3cc(Cl)ccc3n2)c1OC	i	i	i	i	i	49.8	i
O=C(CN1c2cccc3cccc(c23)S1(=O)=O)N1CCCCC1	i	i	i	i	i	42.0	+
O=C(c1cccc(Br)c1)N1CCN(c2ccc(N3CCOCC3)nn2)CC1	i	i	i	i	i	49.5	nt
O=C1CSC(c2cn(-c3ccccc3)nc2-c2cc3ccccc3oc2=O)N1Cc1cccnc1 (stereo unspecified)	i	i	i	i	i	41.6	i
CCn1nc(C)c(/C=N/NC(=O)c2ccc3c(c2)c(C)c(C)n3Cc2ccccc2)c1C	i	i	i	i	i	40	nt
O=C(NCC(O)c1ccc([N+](=O)[O-])cc1)C(c1ccccc1)c1ccccc1 (stereo unspecified)	i	i	i	i	i	i	nt
Cc1cccc(C)c1NC(=O)C1(C)CN(S(C)(=O)=O)CC(=O)N1C1CC1 (stereo unspecified)	i	nt	i	i	nt	i	nt
O=C(NNC(=O)c1ccccc1F)c1ccc(-n2cncn2)c([N+](=O)[O-])c1	i	i	i	i	i	i	nt
CCSc1nnc(-c2ccc(S(=O)(=O)N3CCOCC3)cc2)n1C	i	i	i	i	i	39	i
COc1ccc(/C(C)=N\Nc2nc(-c3ccccc3)cc(=O)[nH]2)cc1	i	i	i	i	i	46.2	i
COC(=O)c1sccc1NC(=O)/C=C/c1ccc(Cl)cc1Cl	i	i	i	i	i	41	i
CC1(C)Nc2ccccc2C(=O)N1NC(=O)c1ccccc1	i	i	i	i	i	39.3	i
Cc1ccc(-c2c(C(=O)N/N=C/c3ccc(OC(C)C)cc3)nnn2-c2nonc2N)cc1	i	i	i	i	i	45.4	i
O=C(COc1ccc2c3c(c(=O)oc2c1)CCC3)NCCN1CCOCC1	i	i	i	i	i	i	nt
COCc1cc(C)nc2sc(C(=O)Nc3ccc(OC)cc3)c(N)c12	i	i	i	i	i	49	+
CCOc1ccc(NC(=S)N2CCN(c3ccc(N4CCOCC4)nn3)CC2)cc1	i	i	i	i	i	42	i
Cc1ccc2c(c1)COc1c3ccc(C(=O)NCCO)cc3nn1-2	i	i	i	i	i	53	+
Clc1ccc(OCCn2ccnc2)c(Cl)c1	i	i	i	i	i	i	nt
COCc1c(C(=O)N/N=C(\C)c2ccc(Cl)s2)nnn1-c1nonc1N	i	i	i	i	i	nt	nt
Cc1cc2n(n1)C(c1ccc3c(c1)OCO3)Nc1ccccc1-2 (stereo unspecified)	i	i	i	i	i	41.1	i
SMILES	HNF4A DNA FP	Rpn11 block	CSN inh	Tb MetRS inh	PREPL inh	Neddylation inh	Neddyl conf
Cc1cc(SCC(=O)Nc2ccc(O)cc2)n2ncc(-c3ccccc3)c2n1	i	i	i	i	i	39	i
CC(=O)c1cccc(NS(=O)(=O)c2ccc3c(c2)N(C(C)=O)CCO3)c1	i	i	i	i	i	i	nt
COCCNC(=O)c1cc2c(=O)[nH]c3ccccc3c2s1	i	i	i	i	i	39.7	nt
c1ccc(Cn2c(-c3ccccc3)nc3nc4ccccc4nc32)cc1	i	i	i	i	i	44	i
COC(=O)c1ccc(-n2cncn2)c(F)c1	i	i	i	i	i	i	nt
CC1Oc2ccccc2C=C1/C=N/NC(=O)c1ccccc1O (stereo unspecified)	i	i	i	i	i	51	i
COC(=O)C=CSC(=S)C1CCCC1=N (stereo unspecified)	i	i	i	i	nt	i	nt
COc1ccc(CNC(=O)c2ccc(S(=O)(=O)N3CC(C)CC(C)C3)cc2)cc1OC (stereo unspecified)	i	i	i	i	nt	i	nt
Cc1ccc(Nc2ccc(C(=O)NCCc3ccccc3)cn2)cc1	i	i	i	i	i	41	i
COc1ccccc1C=NNC(=O)C(=O)NN=Cc1ccccc1OC	i	i	i	i	nt	40.4	i
COC(=O)c1ccc(C2C(C#N)=C(N)Oc3cc(N)ccc32)cc1 (stereo unspecified)	i	i	i	i	i	i	nt
COc1ccc2nc3sc(C(=O)N4CCN(C)CC4)cc3cc2c1	i	i	i	i	i	i	nt
Cc1ccccc1NC(=O)NC1(C(=O)N2CCOCC2)CCCCC1	i	i	i	i	i	i	nt
CCSc1nnc(-c2ccc(S(=O)(=O)N3CCCC3)cc2)n1C	i	i	i	i	i	46	i
CCSC1=C(C#N)C(c2ccc(C)o2)CC(=O)N1 (stereo unspecified)	i	i	i	i	i	40	i
N#CCCn1c(-c2nonc2NC(=O)c2ccccc2Cl)nc2ccccc21	i	i	i	i	i	i	nt
CCSC1=C(C#N)C2(CCCCC2)C2=C(CC(C)(C)CC2=O)N1	i	i	i	i	i	44	i
CCCCN(C)C(=O)c1cc2cc3ccc(OC)cc3nc2s1	i	i	i	i	i	43	nt
COc1cc(-c2cc3nc(C)c(C)c(=O)n3[nH]2)cc(OC)c1OC	i	i	i	i	i	41.8	i
C[C@@H](CO)NC(=O)c1ccc2c3n(nc2c1)-c1ccc(Cl)cc1CO3	i	i	i	i	i	i	nt
CCn1cc(C(=O)O)c(=O)c2cc(F)c(N3CCN(C(=S)NC(=O)c4ccc(OC)cc4)CC3)cc21	i	i	i	i	i	53	i
CN1CCc2c1nc1ccccc1c2NC(=O)CN1CCCC1	i	i	i	i	i	41	i
CCc1ccc(-c2cnc3nc[nH]c(=O)c3n2)cc1	i	i	i	i	i	59	+
O=C(NNC(=O)C1CCN(S(=O)(=O)c2ccc(Cl)cc2)CC1)c1ccccc1O	i	i	i	i	i	i	nt
CCCCCn1c(NC(=O)c2ccco2)c(S(=O)(=O)c2ccc(C)cc2)c2nc3ccccc3nc21	i	i	i	i	i	nt	nt

Screens: PubChem, several laboratories
